Measurements from ChEMBL document CHEMBL4725448, “Substituted Azabicyclo[2.2.1]heptanes as Selective Orexin-1 Antagonists: Discovery of JNJ-54717793” (ACS Med Chem Lett, 2020).

How the values were obtained:
[1] = Oral bioavailability in rat at 5 mg/kg; format: ADME, organism-based; settings: in vivo
[2] = Stability in human liver microsomes assessed as extraction ratio; format: ADME, Microsome; settings: read-out: ERH
How it was run: (§1)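 Metabolic stability in human or rat liver microsomes, expressed as extraction ratios.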

[3] = Ex vivo receptor occupancy at OX1R in Sprague-Dawley rat brain tenia tecta using [3H]SB-674042 labelling at 10 mg/kg, po measured after 0.5 hrs by autoradiography; format: functional
How it was run: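 Rats received a single oral dose, and OX1R occupancy was measured by ex vivo binding autoradiography in brain tenia tecta sections at 0.5, 2 and 6 h after dosing. Occupancy is expressed as percent. Brain and plasma drug levels (ng/mL) were also sampled at the 0.5 h time point.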

[4] = Permeability across apical to basolateral side in MDCK cells; format: ADME, cell-based, Canis lupus familiaris; settings: dog
[5] = Cmax in primate; format: ADME; settings: primates
[6] = AUC (0 to 24 hrs) in mouse assessed as NOAEL at 200 mg/kg/day, po measured after immediately administered; format: ADME, organism-based; set-up: route oral, dose 200 mg/kg/day, time 13 day; settings: in vivo
[7] = Clearance in mouse at 1 mg/kg, iv and 5 mg/kg, po; format: ADME, organism-based; settings: in vivo
[8] = Volume of distribution at steady state in mouse at 1 mg/kg, iv and 5 mg/kg, po; format: ADME, organism-based; settings: in vivo, read-out: Vdss
[9] = Drug concentration in Sprague-Dawley rat plasma at 10 mg/kg, po after 0.5 hrs by LC-MS/MS analysis; format: ADME, organism-based
How it was run: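 Brain and plasma levels (ng/mL) sampled 0.5 h after oral dosing at 10 or 30 mg/kg, alongside the ex vivo tenia tecta occupancy study.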

[10] = Ex vivo receptor occupancy at OX1R in Sprague-Dawley rat brain tenia tecta using [3H]SB-674042 labelling at 30 mg/kg, po measured after 0.5 hrs by autoradiography; format: functional
How it was run: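 Ex vivo OX1R binding autoradiography in rat tenia tecta after a 30 mg/kg po dose; percent occupancy read at 0.5 and 2 h.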

[11] = Protein binding in rat brain assessed as free fraction; format: ADME, tissue-based
[12] = Stability in rat liver microsomes assessed as extraction ratio; format: ADME, Microsome; settings: read-out: ERH; how it was run: as §1
[13] = Cmax in mouse at 1 mg/kg, iv and 5 mg/kg, po; format: ADME, organism-based; set-up: dose 5 mg/kg; settings: in vivo
[14] = Clearance in dog at 0.5 mg/kg, iv and […], po; format: ADME, organism-based, Canis lupus familiaris; settings: in vivo, dose 2.5 mg/kg
PXR (NR1I2) = biological target: T1, PXR (NR1I2) (Homo sapiens, UniProt O75469); assay: Induction of human PXR at 10 uM relative to control; format: ADME; settings: read-out: Activity
T1 sequence (O75469 whole entry): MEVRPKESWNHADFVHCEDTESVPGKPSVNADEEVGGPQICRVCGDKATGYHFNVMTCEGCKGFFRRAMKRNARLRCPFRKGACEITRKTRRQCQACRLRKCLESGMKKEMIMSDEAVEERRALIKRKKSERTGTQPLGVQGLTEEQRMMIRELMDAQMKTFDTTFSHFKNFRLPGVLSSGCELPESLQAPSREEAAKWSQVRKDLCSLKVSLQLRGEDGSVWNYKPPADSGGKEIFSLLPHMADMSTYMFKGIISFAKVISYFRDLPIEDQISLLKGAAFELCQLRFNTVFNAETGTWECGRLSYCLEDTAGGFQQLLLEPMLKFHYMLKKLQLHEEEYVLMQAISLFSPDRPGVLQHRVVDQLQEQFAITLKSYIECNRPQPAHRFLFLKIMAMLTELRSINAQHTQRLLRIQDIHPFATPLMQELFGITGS
How it was run: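 Human PXR activation as an indirect measure of CYP3A4 induction, at 10 μM, expressed as % of rifampicin control activation.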

[15] = AUC (0 to 24 hrs) in rat assessed as NOAEL at 200 mg/kg/day, po measured after immediately administered; format: ADME, organism-based; set-up: route oral, time 13 day, dose 200 mg/kg/day; settings: in vivo
[16] = Oral bioavailability in dog at […]; format: ADME, organism-based, Canis lupus familiaris; settings: in vivo, dose 2.5 mg/kg
[17] = Cmax in dog assessed as NOAEL at 25 mg/kg, po administered for 6 days; format: ADME, organism-based, Canis lupus familiaris; set-up: route oral, dose 25 mg/kg, time 6 day; settings: in vivo
How it was run: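 Six-day dog toxicology study with oral dosing; NOAEL-level Cmax; exposures compared between sexes and between day 0 and day 5.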

[18] = Cmax in rat assessed as NOAEL at 200 mg/kg/day, po measured after immediately administered; format: ADME, organism-based; set-up: route oral, dose 200 mg/kg/day, time 13 day; settings: in vivo
[19] = Stability in dog liver microsomes assessed as extraction ratio; format: ADME, Canis lupus familiaris, Microsome; settings: read-out: ERH
[20] = AUC (0 to 24 hrs) in rat assessed as NOAEL at 200 mg/kg/day, po administered as repeated dose for 13 days; format: ADME, organism-based; set-up: route oral, time 13 day, dose 200 mg/kg/day; settings: in vivo

Work on `O=C(c1cccc(F)c1-c1ncccn1)N1[C@@H]2CC[C@H]1[C@H](Nc1cnc(C(F)(F)F)cn1)C2` yielded a bioavailability [1] of 119%, a hepatic extraction ratio [2] of less than 0.3 and an Activity [3] of 70%. For the same molecule, the Papp A→B [4] was 1.95 ×10⁻⁶ cm/s, the Cmax [5] was 349 ng/mL and the AUC at 312 h [6] was 225 µg·h/mL. It also gave a clearance [7] of 21 mL/min/kg, a Vd [8] of 1.1 L/kg and a concentration at 0.5 h [9] of 1190 ng/mL. It also gave an Activity [10] of 100%, a fraction unbound [11] of 0.09 and a hepatic extraction ratio [12] of 0.31. It also gave a Cmax [13] of 1500 ng/mL, a clearance [14] of 0.9 mL/min/kg and an activity at 10 µM (PXR (NR1I2)) of 29%. It also gave an AUC at 312 h [15] of 386 µg·h/mL, a bioavailability [16] of 48% and a Cmax [17] of 15100 ng/mL. It also gave a Cmax [18] of 30900 ng/mL, a hepatic extraction ratio [19] of less than 0.3 and an AUC at 312 h [20] of 36.2 µg·h/mL.
